High-throughput results deposited in PubChem by several laboratories.
Platelet DG rel – modulates dense granule release in human platelets; human platelet-rich plasma, SFLLRN dense granule ATP release, luminescence; inhibition, %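 (compounds screened at 7.5 µM in platelet-rich plasma)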; 0.22% of 300,000 active;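 active means mean replicate score, as percent of positive control, at or above 50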
SENP7 inh – blocks the human protease SENP7. Q9BQF6. recombinant SENP7, Z-RLRGG-aminoluciferin luminescence, 40 min. inhibition, % at 5 µM. 1.5% of 330,000 active. AID 434973;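 active means inhibition above about 50% at the single test dose, limit read from the data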;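 further: plate controls were DMSO with enzyme for no effect and no enzyme buffer wells for full effect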
Target sequence (Q9BQF6 706-1050 limits assumed): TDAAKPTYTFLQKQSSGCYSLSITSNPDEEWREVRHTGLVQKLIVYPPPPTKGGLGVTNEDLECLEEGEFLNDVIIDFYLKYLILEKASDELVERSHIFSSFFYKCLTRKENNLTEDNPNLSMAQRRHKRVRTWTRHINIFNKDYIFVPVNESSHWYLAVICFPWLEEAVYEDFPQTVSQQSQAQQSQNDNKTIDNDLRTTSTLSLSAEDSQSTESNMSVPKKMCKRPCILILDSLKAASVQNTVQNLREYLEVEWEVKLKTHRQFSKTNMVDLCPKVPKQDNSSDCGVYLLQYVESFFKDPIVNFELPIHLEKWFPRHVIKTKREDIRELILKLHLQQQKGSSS
SENP8 block-1 – inhibitors of human SENP8 protease; Q96LD8; purified SENP8, Z-RLRGG-aminoluciferin cleavage, luminescence; inhibition, % at 10 µM; 1.2% of 330,000 active; AID 2540; in the data active means inhibition above about 50%
SENP6 block – blocks the human protease SENP6 | Recombinant SENP6 catalytic domain, aminoluciferin luminescence | inhibition, % at 10 µM | 1.8% of 330,000 active | AID 2599;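 active means inhibition above about 50% at the single tested dose, limit read from the data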;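 further: plate controls were DMSO wells with enzyme for no effect and DMSO wells lacking enzyme for full effect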
SENP1 FRET inh – blocks the human SENP1 SUMO protease catalytic domain; Q9P0U3; recombinant SENP1 catalytic domain, CyPet-SUMO1-YPet FRET cleavage; inhibition, % at 10 µM; 0.21% of 360,000 active; AID 624204;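 active means inhibition at least 30% at 10 µM, raw YFP signal under a set limit, fluorescence ratio 0.5 to 1.5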;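 further: 0% = enzyme with DMSO and 100% = no enzyme wells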
Target sequence (Q9P0U3 419-644 limits assumed): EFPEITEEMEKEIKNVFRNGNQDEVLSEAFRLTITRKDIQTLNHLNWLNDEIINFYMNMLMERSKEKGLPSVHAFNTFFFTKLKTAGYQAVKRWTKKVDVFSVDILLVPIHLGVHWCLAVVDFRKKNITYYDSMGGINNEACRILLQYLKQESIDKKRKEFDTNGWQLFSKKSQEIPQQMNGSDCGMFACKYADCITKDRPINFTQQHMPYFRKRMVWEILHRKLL
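System: Recombinant human SENP1 catalytic domain, His6-tagged | Incubation: Enzyme reaction for 50 min at room temperature, dark | Medium: Tris pH 8 with BME, BSA, NP40 and catalase | Also added: 25 nM SUMO1 FRET substrate | Compound: 10 µM single point, 0.5% DMSO | Measured by: FRET fluorescence in CFP and YFP emission channels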
SENP8 block-2 – blocks human SENP8 cleavage of Nedd8 substrate; 0.64% of 360,000 active; Q96LD8; recombinant SENP8, Nedd8 substrate fluorescence; inhibition, % at 20 µM; in the data active means inhibition mostly above about 40%, no sharp cut-off; inactive means mostly below about 27%
SENP8 conf – confirmation of human SENP8 protease inhibitors; shares compounds with SENP7 inh; Recombinant SENP8, Z-RLRGG-aminoluciferin luminescence, 60 min; inhibition, % at 12.5 µM; 40% of 6,200 active; AID 488912;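 active means mean inhibition across replicates above about 50%, limit read from the data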
SENP6 confirm – confirmation of human SENP6 protease inhibitors. shares compounds with SENP7 inh. recombinant SENP6, Z-RLRGG-aminoluciferin luminescence. inhibition, % at 12.5 µM. 58% of 6,200 active. AID 488915
SENP7 conf – confirmation of human SENP7 protease inhibitors; shares compounds with SENP7 inh; recombinant SENP7, Z-RLRGG-aminoluciferin luminescence, 40 min; inhibition, % at 12.5 µM; 69% of 6,200 active
Casp3 SENP sel – selectivity test for SENP inhibitors: human caspase-3 inhibition; shares compounds with SENP7 inh; purified caspase-3, Z-DEVD-aminoluciferin luminescence, 60 min; inhibition, % at 12.5 µM; 60% of 6,200 active; AID 488918;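 active means mean inhibition above about 50%, limit read from the data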;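 further: plate controls were enzyme with DMSO for no effect and wells without caspase-3 for full effect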
SENP luc ctr – luminescence interference (SENP counter-screen). shares compounds with SENP7 inh. Pre-incubated SENP8/Z-RLRGG-aminoluciferin, luciferase luminescence interference. inhibition, % at 12.5 µM. 39% of 6,200 active. AID 488919;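 active means mean inhibition above about 50% when retested at one dose, limit read from the data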;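 further: plate controls were DMSO wells with completed reaction for no effect and substrate without enzyme for full effect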
* hit, by the source's call. In the library only some 2.6% were active in any assay of this set; here they are far more common.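 How the source made its calls, unless noted: active means mean inhibition above about 50% in the one-dose retest (limit read from the data); inactive means the rest.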

Screening CC(=O)Nc1c(-c2ccc(Cl)cc2)c(=O)c2ccccc2n1C returned Platelet DG rel -2, SENP7 inh 1, SENP8 block-1 -9, SENP6 block -6, SENP1 FRET inh -7 and SENP8 block-2 -25.
O=C(c1ccccc1)c1cc2ccccc2o1 was read as Platelet DG rel -1, SENP7 inh 65*, SENP8 block-1 51*, SENP6 block 74*, SENP1 FRET inh -3, SENP8 block-2 26, SENP8 conf 8, SENP6 confirm 58*, SENP7 conf 82*, Casp3 SENP sel 53* and SENP luc ctr 16.
For O=C(Nc1cccc(O)c1)c1cc(-c2ccc3c(c2)OCO3)on1 the results were Platelet DG rel 95*, SENP7 inh 101*, SENP8 block-1 90*, SENP6 block 96*, SENP1 FRET inh 1, SENP8 block-2 -12, SENP8 conf 15, SENP6 confirm 95*, SENP7 conf 36, Casp3 SENP sel 77* and SENP luc ctr 2.
For NC(=O)c1ccccc1NC(=O)Nc1cccc(Cl)c1 the results were Platelet DG rel 10, SENP7 inh 92*, SENP8 block-1 82*, SENP6 block 61*, SENP1 FRET inh 1, SENP8 block-2 -162, SENP8 conf 86*, SENP6 confirm 87*, SENP7 conf 99*, Casp3 SENP sel 82* and SENP luc ctr 89*.
Screening N#Cc1c(-c2cccs2)cc(-c2ccccn2)nc1N returned Platelet DG rel -18, SENP7 inh -7, SENP8 block-1 -9, SENP6 block -3, SENP1 FRET inh -122 and SENP8 block-2 inactive.
For CC(C)(CO)Nc1nc(Nc2ccccc2)nc(Nc2ccccc2)n1 the results were Platelet DG rel 0, SENP7 inh 10, SENP8 block-1 -2, SENP6 block -18, SENP1 FRET inh 0 and SENP8 block-2 9.
Screening CCCCOC(=O)CSc1nnc(N)s1 returned Platelet DG rel -11, SENP7 inh 4, SENP8 block-1 1, SENP6 block 14, SENP1 FRET inh 0 and SENP8 block-2 9.
`COc1ccc(C(=O)n2c(N)nc3ccccc32)cc1OC` gave Platelet DG rel 2, SENP7 inh -10, SENP8 block-1 -13, SENP6 block 10, SENP1 FRET inh -2 and SENP8 block-2 -7.
`CC(=C/c1ccccc1)/C=N/NC(=O)c1ccccn1` gave Platelet DG rel 30, SENP7 inh 81*, SENP8 block-1 61*, SENP6 block 69*, SENP1 FRET inh 1, SENP8 block-2 -36, SENP8 conf 72*, SENP6 confirm 71*, SENP7 conf 92*, Casp3 SENP sel 85* and SENP luc ctr 73*.
Screening Cn1cccc1C(=O)OCc1csc(-c2ccccc2)n1 returned Platelet DG rel 0, SENP7 inh 100*, SENP8 block-1 94*, SENP6 block 88*, SENP1 FRET inh -4, SENP8 block-2 -8, SENP8 conf -6, SENP6 confirm 98*, SENP7 conf 102*, Casp3 SENP sel 93* and SENP luc ctr 89*.
CC1CC(=O)Nc2ccc([N+](=O)[O-])cc2N1C (centres undefined) was read as Platelet DG rel -33, SENP7 inh -1, SENP8 block-1 2, SENP6 block 0, SENP1 FRET inh 3 and SENP8 block-2 14.
COc1ccc(C(=O)c2c(C(F)(F)F)oc3c2C(=O)c2ccccc2C3=O)cc1OC was read as Platelet DG rel -2, SENP7 inh 45, SENP8 block-1 60*, SENP6 block 58*, SENP1 FRET inh 1, SENP8 block-2 63*, SENP8 conf 10, SENP6 confirm 79*, SENP7 conf 32, Casp3 SENP sel 78* and SENP luc ctr 1.
`CC(C)(C)c1ccc(-c2nnc(N)s2)cc1` gave Platelet DG rel 5, SENP7 inh -18, SENP8 block-1 -12, SENP6 block -4, SENP1 FRET inh -4 and SENP8 block-2 -16.
CC(=O)Nc1cc(-c2ccc(N3CCN(C)CC3)cc2)cn2c(-c3ccc(S(C)(=O)=O)cc3)cnc12 was read as SENP1 FRET inh 22 and SENP8 block-2 -210.
`O=C(Nc1ccc(Cl)cc1)c1ccc2ncsc2c1` gave SENP7 inh 2, SENP8 block-1 -2, SENP6 block -5, SENP1 FRET inh -9 and SENP8 block-2 -30.
Screening O=[N+]([O-])c1ccc(O)c(C2=NNC(c3ccccc3F)C2)c1 (centres undefined) returned Platelet DG rel 2, SENP7 inh 39, SENP8 block-1 85*, SENP6 block -16, SENP1 FRET inh 10, SENP8 block-2 22, SENP8 conf -4, SENP6 confirm 86*, SENP7 conf 97*, Casp3 SENP sel 38 and SENP luc ctr 50*.
For CCN(CC)c1ccc(C=C2SC(=S)NC2=O)cc1 the results were SENP1 FRET inh -23 and SENP8 block-2 38.
For COc1ncccc1C(=O)N1CCCC(C(=O)c2cc(F)ccc2F)C1 (centres undefined) the results were Platelet DG rel -1, SENP7 inh -3, SENP8 block-1 0, SENP6 block -3, SENP1 FRET inh 1 and SENP8 block-2 12.
Screening COc1ccc(OC)c(Nc2cc3ccccc3c(=O)[nH]2)c1 returned Platelet DG rel -1, SENP7 inh 97*, SENP8 block-1 88*, SENP6 block 94*, SENP1 FRET inh -41, SENP8 block-2 inactive, SENP8 conf 31, SENP6 confirm 74*, SENP7 conf 41, Casp3 SENP sel 11 and SENP luc ctr -8.
CCCCN1CC2([N+](=O)[O-])C=CC(=O)C([N+](=O)[O-])(C1)C2CC(=O)c1ccccc1 (centres undefined) was read as Platelet DG rel -9, SENP7 inh -1, SENP8 block-1 -8, SENP6 block 88*, SENP1 FRET inh -2, SENP8 block-2 8, SENP8 conf 4, SENP6 confirm -1, SENP7 conf 2, Casp3 SENP sel 4 and SENP luc ctr 3.
